From ChEMBL document CHEMBL1123201, “7-(Trifluoromethyl)-4-aminoquinoline hypotensives: novel peripheral sympatholytics” (J Med Chem, 1986)

Legend:
[1] = test system: Rattus norvegicus; experiment: Hypotensive activity in conscious rat 4 hr after 5 mg/kg p.o. administration.; assay type: functional; conditions: route oral
Method in brief: (§1)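 Restrained (towel-wrapped, to raise sympathetic tone) conscious female Sprague-Dawley rats with chronic indwelling aortic cannulas exteriorized at the nape; blood pressure recorded directly by transducer before and 4 and 24 h after oral dosing. Compound suspended in carboxymethylcellulose vehicle, 10 mL/kg; doses 50 to 0.05 mg/kg. Two rats averaged per time point; average change ≥5 mmHg taken as significant (p < 0.05).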

[2] = test system: Rattus norvegicus; experiment: Hypotensive activity in conscious rat 24 hr after 5 mg/kg p.o. administration.; assay type: functional; conditions: route oral; method in brief: as §1
[3] = test system: Rattus norvegicus; experiment: Compound was tested for hypotensive activity by measuring the average change in mean arterial blood pressure in mmHg after 24 hr at 0.5 mg/Kg oral dosing of a conscious rat; assay type: functional, Artery; method in brief: as §1
[4] = species: Mus musculus; experiment: Lowest dose of compound associated with unacceptable clinical signs.; assay type: functional
[5] = Acute toxicity was determined in mice; assay type: organism-based; conditions: mouse, in vivo
[6] = species: Mus musculus; experiment: Lowest dose of compound associated with clinical signs.; assay type: functional
[7] = test system: Rattus norvegicus; experiment: Compound was tested for hypotensive activity by measuring the average change in mean arterial blood pressure in mmHg after 4 hr at 0.5 mg/Kg oral dosing of a conscious rat; assay type: functional, Artery; method in brief: as §1
[8] = test system: Rattus norvegicus; experiment: Compound was tested for hypotensive activity by measuring the average change in mean arterial blood pressure in mmHg after 24 hr at 1.5 mg/Kg oral dosing of a conscious rat; assay type: functional, Artery; method in brief: as §1
[9] = test system: Rattus norvegicus; experiment: Compound was tested for hypotensive activity by measuring the average change in mean arterial blood pressure in mmHg after 4 hr at 1.5 mg/Kg oral dosing of a conscious rat; assay type: functional, Artery; method in brief: as §1
[10] = test system: Rattus norvegicus; experiment: Compound was tested for hypotensive activity by measuring the average change in mean arterial blood pressure in mmHg after 4 hr at 0.15 mg/Kg oral dosing of a conscious rat; assay type: functional, Artery; method in brief: as §1
[11] = test system: Rattus norvegicus; experiment: Compound was tested for hypotensive activity by measuring the average change in mean arterial blood pressure in mmHg after 4 hr at 0.05 mg/Kg oral dosing of a conscious rat; assay type: functional, Artery; method in brief: as §1
[12] = test system: Rattus norvegicus; experiment: Compound was tested for hypotensive activity by measuring the average change in mean arterial blood pressure in mmHg after 24 hr at 0.05 mg/Kg oral dosing of a conscious rat; assay type: functional, Artery; method in brief: as §1
[13] = test system: Rattus norvegicus; experiment: Compound was tested for hypotensive activity by measuring the average change in mean arterial blood pressure in mmHg after 24 hr at 0.15 mg/Kg oral dosing of a conscious rat; assay type: functional, Artery; method in brief: as §1
[14] = test system: Rattus norvegicus; experiment: Compound was tested for hypotensive activity by measuring the average change in mean arterial blood pressure in mmHg after 4 hr at 15 mg/Kg oral dosing of a conscious rat; assay type: functional, Artery; method in brief: as §1
[15] = test system: Rattus norvegicus; experiment: Compound was tested for hypotensive activity by measuring the average change in mean arterial blood pressure in mmHg after 24 hr at 15 mg/Kg oral dosing of a conscious rat; assay type: functional, Artery; method in brief: as §1
[16] = test system: Rattus norvegicus; experiment: Compound was tested for hypotensive activity by measuring the average change in mean arterial blood pressure in mmHg after 4 hr at 50 mg/Kg oral dosing of a conscious rat; assay type: functional, Artery; method in brief: as §1
[17] = test system: Rattus norvegicus; experiment: Compound was tested for hypotensive activity by measuring the average change in mean arterial blood pressure in mmHg after 24 hr at 50 mg/Kg oral dosing of a conscious rat; assay type: functional, Artery; method in brief: as §1
[18] = test system: Rattus norvegicus; experiment: Compound was tested for hypotensive activity by measuring the average change in mean arterial blood pressure in mmHg after 24 hr at 1 mg/Kg oral dosing of a conscious rat; assay type: functional, Artery; method in brief: as §1
[19] = test system: Rattus norvegicus; experiment: Compound was tested for hypotensive activity by measuring the average change in mean arterial blood pressure in mmHg after 4 hr at 1 mg/Kg oral dosing of a conscious rat; assay type: functional, Artery; method in brief: as §1

SMILES | Activity [1] [mmHg] | Activity [2] [mmHg] | Activity [3] [mmHg] | Dose [4] [mg/kg] | LD50 [5] [mg/kg] | Dose [6] [mg/kg] | Activity [7] [mmHg] | further results
Cc1ccc(S(=O)(=O)N2CCN(C(=O)c3ccc(Nc4ccnc5cc(C(F)(F)F)ccc45)cc3)CC2)cc1 | -42 | -25 | – | – | – | – | – | –
O=C(c1ccc(Nc2ccnc3cc(C(F)(F)F)ccc23)cc1)N1CCN(c2ccccn2)CC1 | -10 | -13 | -2 | 316 | 1400 | <100 | 2 | –
CN(C)S(=O)(=O)N1CCN(C(=O)c2ccc(Nc3ccnc4cc(C(F)(F)F)ccc34)cc2)CC1 | -18 | -6 | -2 | >3160 | > 3160 | 100 | -6 | –
COc1ccccc1N1CCN(S(=O)(=O)c2ccc(Nc3ccnc4cc(C(F)(F)F)ccc34)cc2)CC1 | -1 | -14 | – | – | – | – | – | –
O=C(c1ccc(Nc2ccnc3cc(C(F)(F)F)ccc23)cc1)N1CCN(S(=O)(=O)c2ccc(F)cc2)CC1 [LOSULAZINE] | – | – | -15 | >3160 | > 3160 | 100 | -10 | Activity [8]: -21 mmHg; Activity [9]: -17 mmHg; Activity [10]: -12 mmHg; Activity [11]: -6 mmHg; Activity [12]: -2 mmHg; Activity [13]: -14 mmHg; Activity [14]: -19 mmHg; Activity [15]: -25 mmHg
CSc1nccc(N2CCN(C(=O)c3ccc(Nc4ccnc5cc(C(F)(F)F)ccc45)cc3)CC2)n1 | -8 | -16 | – | – | – | – | – | –
O=C(c1ccc(Nc2ccnc3cc(C(F)(F)F)ccc23)cc1)N1CCC(c2ccccc2)CC1 | – | – | – | – | – | – | – | Activity [16]: -4 mmHg; Activity [17]: -17 mmHg
O=C(c1ccc(Nc2ccnc3cc(C(F)(F)F)ccc23)cc1)N1CCN(S(=O)(=O)c2ccc(Cl)cc2)CC1 | -20 | -34 | -15 | >3160 | > 3160 | <100 | -13 | –
Cc1cccc(C2(O)CCN(C(=O)c3ccc(Nc4ccnc5cc(C(F)(F)F)ccc45)cc3)CC2)c1 | -10 | -4 | -1 | – | – | – | -4 | –
COc1ccc(C2(O)CCN(C(=O)c3ccc(Nc4ccnc5cc(C(F)(F)F)ccc45)cc3)CC2)cc1 | -15 | -5 | – | – | – | – | – | –
Cc1ccccc1N1CCN(S(=O)(=O)c2ccc(Nc3ccnc4cc(C(F)(F)F)ccc34)cc2)CC1 | -10 | -13 | 0 | – | – | – | -1 | –
O=C(c1ccc(Nc2ccnc3cc(C(F)(F)F)ccc23)cc1)N1CCN(c2ccc(F)cc2)CC1 | -11 | -10 | – | – | – | – | – | Activity [18]: 1 mmHg; Activity [19]: -12 mmHg
COc1ccccc1N1CCN(C(=O)c2ccc(Nc3ccnc4cc(C(F)(F)F)ccc34)cc2)CC1 | – | – | – | – | – | – | – | Activity [16]: -13 mmHg; Activity [17]: -27 mmHg
